Assay results reported in PubChem BioAssay AID540246 (Broad Institute, 2011).
Activity calls are given as the source filed them.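 How the source made its calls: active means IC50 no more than ten times the top valid dose, with luminescence dropping as cells die; inconclusive means flat curve losing 30 to 70% of signal, or poor fit; inactive means the rest, including signal rises.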

Key:
[1] = cytotoxicity in ldlA[mSR-BI] cells, dose response, cytotoxicity control for SR-BI HDL uptake inhibitor project, cell-based, CellTiter-Glo, 3 h, dry powder (AID 540246); conditions: ldlA[mSR-BI] CHO cells viability, CellTiter-Glo ATP, 3 h; at 35 µM (top of the series)
Procedure, shortened: (§1)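 Test system: ldlA[mSR-BI] cells. Buffer or medium: Ham's F12 growth medium containing 10% FCS. Compound: eight doses per compound. Times: 3 h compound exposure of cells at 37 °C. Technique: cell Titer Glo ATP luminescence. Read-out: IC50 for loss of cell viability fitted from dose series.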

[2] = test system: ldlA[mSR-BI] CHO cells viability, CellTiter-Glo ATP, 3 h; test: as above
Procedure, shortened: as §1

For `COc1cccc(-c2csc(N3CCN(C(=S)Nc4cccc(Cl)c4)CC3)n2)c1`, the activity change, negative = cytotoxicity [1] was -1.79% (inactive).
For `Cc1ccc2oc(-c3cccc(NC(=O)c4cc(-n5cnnc5)ccc4Cl)c3)nc2c1`, the IC50 [2] was 31.7 µM.
For `C[C@H](CO)N1C[C@H](C)[C@H](CN(C)S(=O)(=O)c2ccc(F)cc2)Oc2ccc(NC(=O)Cc3cn(C)c4ccccc34)cc2C1=O`, the activity change, negative = cytotoxicity [1] was -7.27% (inactive).
For `C[C@H]1CN([C@@H](C)CO)C(=O)c2cccc(N(C)C)c2O[C@@H]1CN(C)Cc1ccc(Cl)c(Cl)c1`, the activity change, negative = cytotoxicity [1] was -9.85% (inactive).
In the case of `O=C(Nc1cc(Cl)ccc1Cl)c1cc(Br)ccc1NS(=O)(=O)c1ccc(Cl)c([N+](=O)[O-])c1`, the activity change, negative = cytotoxicity [1] is reported as -7.81% (inactive).
For `O=C(Nc1ccccc1Cl)c1ccccc1NS(=O)(=O)c1ccccc1`, the activity change, negative = cytotoxicity [1] was 0.062% (inactive).
In the case of `O=C(Nc1ccc(-c2nc3cc(NC(=O)c4ccccc4[N+](=O)[O-])ccc3o2)cc1)c1ccccc1[N+](=O)[O-]`, the activity change, negative = cytotoxicity [1] is reported as 9.71% (inactive).
For `C[C@@H]1CN([C@H](C)CO)C(=O)c2cc(NC(=O)Cc3cn(C)c4ccccc34)ccc2O[C@H]1CN(C)S(=O)(=O)c1ccc(F)cc1`, the activity change, negative = cytotoxicity [1] was 3.35% (inactive).
In the case of `C[C@@H]1CN([C@H](C)CO)C(=O)c2cc(NC(=O)Cc3cn(C)c4ccccc34)ccc2O[C@H]1CN(C)S(C)(=O)=O`, the activity change, negative = cytotoxicity [1] is reported as 0.836% (inactive).
With `Cc1cc(SC(C)C(=O)Nc2ncc(Cl)cc2Cl)nc2ccccc12` (stereo not given) the activity change, negative = cytotoxicity [1] was -7.81% (inactive).
With `C[C@H]1CN([C@@H](C)CO)C(=O)c2cc(NC(=O)Cc3cn(C)c4ccccc34)ccc2O[C@@H]1CN(C)S(=O)(=O)c1ccc(F)cc1` the activity change, negative = cytotoxicity [1] was 6.2% (inactive).
For `CC(C)(C)NC(=O)N1CCN(c2ncccc2C(F)(F)F)CC1`, the activity change, negative = cytotoxicity [1] was 5.12% (inactive).
For `C[C@H]1CN([C@@H](C)CO)C(=O)c2cccc(NC(=O)Nc3ccccc3)c2O[C@@H]1CN(C)C`, the activity change, negative = cytotoxicity [1] was -3.85% (inactive).
In the case of `COc1ccc(-c2nnn(CC(=O)N(C3CCCCC3)C(C)C(=O)NC3CCCC3)n2)cc1OC` (stereo not given), the IC50 [2] is reported as > 35 µM (inactive).
With `CCOc1ccccc1/C=C/c1onc(C)c1S(=O)(=O)N1CCC(C(=O)NC(C)(C)C)CC1` the IC50 [2] was > 35 µM (inactive).
For `O=C(Nc1ccc(-c2nc3ccc(NC(=O)c4ccc(Cl)cc4)cc3[nH]2)cc1)c1ccc(Cl)cc1`, the activity change, negative = cytotoxicity [1] was 5.01% (inactive).
With `Nc1ccc(C(=O)Nc2ccc(-c3nc4ccc(NC(=O)c5ccc(N)cc5)cc4[nH]3)cc2)cc1` the activity change, negative = cytotoxicity [1] was 11.1% (inactive).
For `O=C(Nc1ccc(-c2nc3cc(NC(=O)c4ccccc4Cl)ccc3o2)cc1)c1ccccc1Cl`, the activity change, negative = cytotoxicity [1] was 15.2% (inactive).
For `CCn1c(COc2c(C)cccc2C)nnc1SCC(=O)N1CCN(c2ccccc2)CC1`, the activity change, negative = cytotoxicity [1] was -2.44% (inactive).
With `O=C(Nc1cc(Cl)ccc1Cl)c1cc(Cl)ccc1NS(=O)(=O)c1ccc(Cl)c([N+](=O)[O-])c1` the IC50 [2] was > 35 µM (inactive).
With `O=C(Nc1cc(C(F)(F)F)ccc1Cl)c1ccccc1NS(=O)(=O)c1ccc(Cl)cc1` the activity change, negative = cytotoxicity [1] was 4.37% (inactive).
Molecule `O=C(Nc1ccc(-c2nc3ccc(NC(=O)c4ccccc4)cc3[nH]2)cc1)c1ccccc1` has an IC50 [2] of 37.8 µM.
In the case of `C[C@H]1CN([C@@H](C)CO)C(=O)c2cccc(NC(=O)Nc3ccccc3)c2O[C@@H]1CN(C)S(C)(=O)=O`, the activity change, negative = cytotoxicity [1] is reported as -2.86% (inactive).
With `Cc1cc(C)c2c(c1)NC(c1cc3c(cc1Br)OCO3)C1CC=CC21` (stereo not given) the activity change, negative = cytotoxicity [1] was -1.84% (inactive).
In the case of `COC(=O)c1cn(C(=O)c2cccc3ccccc23)c2ccccc12`, the activity change, negative = cytotoxicity [1] is reported as -9.72% (inactive).
With `O=C(Nc1cccc(NC(=O)c2cc([N+](=O)[O-])ccc2Cl)n1)c1cc([N+](=O)[O-])ccc1Cl` the activity change, negative = cytotoxicity [1] was -3.61% (inactive).
With `CCC(=O)N1CCc2cc(-c3csc(NC(=O)c4ccco4)n3)ccc21` the activity change, negative = cytotoxicity [1] was -3.84% (inactive).
With `CC(C)NC(=O)Nc1cccc2c1O[C@H](CN(C)Cc1ccc(Cl)c(Cl)c1)[C@@H](C)CN([C@@H](C)CO)C2=O` the activity change, negative = cytotoxicity [1] was 3.16% (inactive).
With `C[C@@H]1CN([C@H](C)CO)C(=O)Cc2cc(NC(=O)Cc3cn(C)c4ccccc34)ccc2O[C@H]1CN(C)S(=O)(=O)c1ccc(F)cc1` the activity change, negative = cytotoxicity [1] was -1% (inactive).
`C[C@H]1CN([C@@H](C)CO)C(=O)c2cccc(NC(=O)Nc3ccccc3)c2O[C@@H]1CN(C)Cc1ccc(Cl)c(Cl)c1` gave an IC50 [2] of 66.5 µM.
